Test results from ChEMBL document CHEMBL4725285, “Amides as bioisosteres of triazole-based geranylgeranyl diphosphate synthase inhibitors” (Bioorg Med Chem, 2020).
Active and inactive are the calls of the source. The rule behind the calls is not given here.

Columns and labels:
Rattus norvegicus [1] = species on record: Rattus norvegicus; assay: Inhibition of recombinant rat FTase expressed in Escherichia coli using dansyl-GCVLS peptide and farnesyl pyrophosphate as substrate at 100 uM after 1 hr by fluorescence microplate reader analysis relative to control
Summary of the method: (§1)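 Recombinant FTase and GGTase I assayed with dansyl-GCVLS and dansyl-GCVLL peptides by a modified Temple et al. method. Fluorescence change followed over time on a microplate reader. Duplicates at multiple concentrations, up to 100 μM, in three independent experiments. IC50 taken from concentration-response curves.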

[2] = target: T1, Farnesyl pyrophosphate synthase (Homo sapiens, UniProt P14324); assay: Inhibition of recombinant FDPS (unknown origin) using [14C] IPP and GPP as substrate preincubated for 10 mins followed by substrate addition and measured after 30 min by liquid scintillation counting method
T1 sequence (P14324 whole entry): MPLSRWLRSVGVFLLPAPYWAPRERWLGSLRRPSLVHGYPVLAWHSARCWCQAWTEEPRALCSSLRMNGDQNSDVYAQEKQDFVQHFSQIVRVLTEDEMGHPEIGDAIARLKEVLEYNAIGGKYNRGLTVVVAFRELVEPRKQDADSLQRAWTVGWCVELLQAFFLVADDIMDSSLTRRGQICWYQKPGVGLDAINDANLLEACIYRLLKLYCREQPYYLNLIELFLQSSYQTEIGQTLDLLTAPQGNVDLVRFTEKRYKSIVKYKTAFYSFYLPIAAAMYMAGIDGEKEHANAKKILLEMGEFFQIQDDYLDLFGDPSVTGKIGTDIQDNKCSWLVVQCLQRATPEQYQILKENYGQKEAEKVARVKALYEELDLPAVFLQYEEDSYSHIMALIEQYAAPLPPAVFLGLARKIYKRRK

[3] = target: T2, Geranylgeranyl pyrophosphate synthase (Homo sapiens) (UniProt O95749); assay: Inhibition of GGDPS in human RPMI-8226 cells assessed as lowest effective concentration required for increase in intracellular lambda chain level after 48 hrs by ELISA; assay type: cell-based
T2 sequence (whole entry): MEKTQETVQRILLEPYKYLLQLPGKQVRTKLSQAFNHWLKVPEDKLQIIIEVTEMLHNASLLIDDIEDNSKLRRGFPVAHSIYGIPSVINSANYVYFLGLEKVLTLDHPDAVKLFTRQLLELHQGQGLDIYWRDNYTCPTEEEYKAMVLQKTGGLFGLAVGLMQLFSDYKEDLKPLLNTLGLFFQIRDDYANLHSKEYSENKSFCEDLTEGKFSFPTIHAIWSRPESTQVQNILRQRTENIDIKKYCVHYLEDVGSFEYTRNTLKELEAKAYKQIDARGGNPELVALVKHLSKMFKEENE

[4] = target: T3, Geranylgeranyl pyrophosphate synthase (Homo sapiens, UniProt O95749); assay: Inhibition of recombinant GGDPS (unknown origin) using [14C] IPP and FPP as substrate preincubated for 10 mins followed by substrate addition and measured after 30 min by liquid scintillation counting method
T3 sequence (O95749 whole entry): T2 sequence (whole entry)
Summary of the method: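 Recombinant GGDPS used, run by a previously described method. Each compound tested in duplicate at multiple concentrations across three independent experiments. IC50 derived from concentration-response curves.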

[5] = target: T2, Geranylgeranyl pyrophosphate synthase (Homo sapiens); assay: Inhibition of GGDPS in human RPMI-8226 cells assessed as lowest effective concentration required to show unmodified Rap1a band after 48 hrs by immunoblot analysis; assay type: cell-based
Summary of the method: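 RPMI-8226 myeloma cells exposed to drugs for 48 hrs, with lovastatin as positive control. Lysate protein quantified by BCA. Equal amounts run on SDS-PAGE, blotted to PVDF, and probed for H-Ras, Rap1a (antibody recognises only unmodified protein) and β-tubulin as loading control. Detection by HRP secondary antibodies and ECL.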

Rattus norvegicus [6] = species on record: Rattus norvegicus; assay: Inhibition of recombinant rat GGtase-1 expressed in Escherichia coli using dansyl-GCVLS and geranylgeranyl pyrophosphate as substrate at 100 uM after 2 hrs by fluorescence microplate reader analysis relative to control; summary of the method: as §1
Homo sapiens = species on record: Homo sapiens; assay: Selectivity ratio of IC50 for FDPS (unknown origin) to IC50 for GGDPS (unknown origin)
Rattus norvegicus [7] = species on record: Rattus norvegicus; assay: Inhibition of recombinant rat GGtase-1 expressed in Escherichia coli using dansyl-GCVLS and geranylgeranyl pyrophosphate as substrate after 2 hrs by fluorescence microplate reader analysis; summary of the method: as §1

Q: With `CC(C)=CCC[C@H](C)CC(=O)NCCC(P(=O)(O)O)P(=O)(O)O` as the compound, how does the inhibition (Rattus norvegicus [1]) read?
A: The inhibition was “inactive”.

Q: And the IC50 [2]?
A: The IC50 was 27.8 µM.

Q: What about the LED [3] of the same compound?
A: The LED was 50 µM.

Q: And the IC50 [4]?
A: The IC50 was 5.4 µM.

Q: And the LED [5]?
A: Its LED is 50 µM.

Q: What about the inhibition (Rattus norvegicus [6]) of the same compound?
A: The inhibition was “inactive”.

Q: And the Ratio IC50 (Homo sapiens)?
A: The Ratio IC50 was 5.1.

Q: What does the source list for `CC(C)=CCC/C(C)=C/CCC(=O)NCCC(P(=O)(O)O)P(=O)(O)O`?
A: inhibition (Rattus norvegicus [1]): inactive; IC50 [2]: 14.3 µM; LED [3]: 1 µM; IC50 [4]: 0.8 µM; LED [5]: 1 µM; inhibition (Rattus norvegicus [6]): inactive; Ratio IC50 (Homo sapiens): 17.9

Q: For `CC(C)=CCC/C(C)=C/C(=O)NCCC(P(=O)(O)O)P(=O)(O)O` (mixture of isomers), which LED [3] is on record?
A: The LED was 10 µM.

Q: And the LED [5]?
A: The LED was 10 µM.

Q: How did the inhibition (Rattus norvegicus [1]) turn out when `CC(C)=CCC/C(C)=C\CCC(=O)NCCC(P(=O)(O)O)P(=O)(O)O` was run?
A: Its inhibition is “inactive”.

Q: What about the IC50 [2] of the same compound?
A: Its IC50 is 31.7 µM.

Q: What about the LED [3] of the same compound?
A: The LED was 0.5 µM.

Q: What about the IC50 [4] of the same compound?
A: The IC50 was 1.1 µM.

Q: And the LED [5]?
A: Its LED is 0.5 µM.

Q: And the inhibition (Rattus norvegicus [6])?
A: The inhibition was “inactive”.

Q: And the Ratio IC50 (Homo sapiens)?
A: The Ratio IC50 was 28.8.

Q: How did the inhibition (Rattus norvegicus [1]) turn out when `CC(C)=CCC/C(C)=C\CC(=O)NCCC(P(=O)(O)O)P(=O)(O)O` was run?
A: The inhibition was “inactive”.

Q: And the IC50 [2]?
A: Its IC50 is 7.8 µM.

Q: What about the LED [3] of the same compound?
A: The LED was 5 µM.

Q: And the IC50 [4]?
A: The IC50 was 3.7 µM.

Q: And the LED [5]?
A: Its LED is 5 µM.

Q: What about the inhibition (Rattus norvegicus [6]) of the same compound?
A: Its inhibition is “inactive”.

Q: What about the Ratio IC50 (Homo sapiens) of the same compound?
A: Its Ratio IC50 is 2.1.

Q: How did the IC50 [2] turn out when `CC(C)=CCC/C(C)=C\CCn1cc(CC(P(=O)(O)O)P(=O)(O)O)nn1` was run?
A: Its IC50 is 33.3 µM.

Q: What about the LED [3] of the same compound?
A: Its LED is 0.03 µM.

Q: What about the LED [5] of the same compound?
A: Its LED is 0.03 µM.

Q: What about the Ratio IC50 (Homo sapiens) of the same compound?
A: Its Ratio IC50 is 445.

Q: Which IC50 [2] does the source give for `CC(C)=CCCC(=O)NCCC(P(=O)(O)O)P(=O)(O)O` here?
A: Its IC50 is 44.4 µM.

Q: And the LED [3]?
A: The LED was 50 µM.

Q: What about the IC50 [4] of the same compound?
A: The IC50 was 14.4 µM.

Q: What about the LED [5] of the same compound?
A: Its LED is 50 µM.

Q: And the Ratio IC50 (Homo sapiens)?
A: Its Ratio IC50 is 3.1.

Q: For `CC(C)=CCC[C@@H](C)CC(=O)NCCC(P(=O)(O)O)P(=O)(O)O`, which inhibition (Rattus norvegicus [1]) is on record?
A: Its inhibition is “inactive”.

Q: And the IC50 [2]?
A: The IC50 was 48.5 µM.

Q: And the LED [3]?
A: Its LED is 5 µM.

Q: And the IC50 [4]?
A: Its IC50 is 3.4 µM.

Q: And the LED [5]?
A: Its LED is 5 µM.

Q: What about the inhibition (Rattus norvegicus [6]) of the same compound?
A: Its inhibition is “inactive”.

Q: What about the Ratio IC50 (Homo sapiens) of the same compound?
A: The Ratio IC50 was 14.3.

Q: Which results are given for `CC(C)=CCC/C(C)=C/C(=O)NCCC(P(=O)(O)O)P(=O)(O)O`?
A: LED [3]: 5 µM; LED [5]: 5 µM; inhibition (Rattus norvegicus [7]): inactive

Q: What does the source list for `CC(C)=CCC/C(C)=C\C(=O)NCCC(P(=O)(O)O)P(=O)(O)O`?
A: inhibition (Rattus norvegicus [1]): < 30%; LED [3]: 50 µM; LED [5]: 50 µM
